Results taken from ChEMBL document CHEMBL1687729, “Intracellular activity of antibiotics in a model of human THP-1 macrophages infected by a Staphylococcus aureus small-colony variant strain isolated from a cystic fibrosis patient: pharmacodynamic evaluation and comparison with isogenic normal-phenotype and revertant strains” (Antimicrob Agents Chemother, 2009).
In brackets after ≈: the same amount, converted by molar mass. Activity calls are given as the source filed them. No cut-off for these calls is given here.

Experiments:
[1] = (§1) Fraction unbound in human plasma
Staphylococcus aureus [2] = test: Antibacterial activity against Staphylococcus aureus SCV isolated from cystic fibrosis patient in cation-adjusted MH 2 broth at pH 5.5 after 48 hrs by broth microdilution method; assay type: functional
How it was run: (§2)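 MIC by CLSI broth microdilution in cation-adjusted MH II broth adjusted to pH 5.5. Readings were taken at 48 h for the SCV and at 24 h for the normal-phenotype strain.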

Staphylococcus aureus [3] = test: Antibacterial activity against revertant Staphylococcus aureus at pH 7.4 after 24 hrs by broth microdilution method
Staphylococcus aureus [4] = test: Antibacterial activity against Staphylococcus aureus SCV isolated from cystic fibrosis patient infected in human THP-1 cells assessed as log reduction of intracellular CFU level after 24 hrs in presence of thymidine; assay type: functional, organism-based
How it was run: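 SCV-infected THP-1 macrophages are exposed 24 h after phagocytosis to antibiotic, with 100 mg/liter thymidine added to the culture medium together with the drug. Read-out is change in log CFU per mg cell protein from the initial inoculum. Data are means ± SD, n = 3; significance by ANOVA with Tukey's test.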

Staphylococcus aureus [5] = test: Antibacterial activity against normal phenotype Staphylococcus aureus in infected in human THP-1 cells assessed as log reduction of extracellular CFU level after 24 hrs; assay type: functional, organism-based
Staphylococcus aureus [6] = test: Antibacterial activity against Staphylococcus aureus SCV isolated from cystic fibrosis patient at pH 7.4 after 48 hrs by broth microdilution method in presence of thymidine; assay type: functional
How it was run: (§3)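 MIC by CLSI broth microdilution in cation-adjusted MH II broth. For oritavancin, 0.002% polysorbate-80 was added and non-tissue-culture-treated plates were used to limit binding to plastic. Plates were read at 24 h for normal and revertant strains and at 48 h for the SCV. Where stated, the SCV was tested with 100 mg/liter thymidine. Growth was aerobic.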

Staphylococcus aureus [7] = test: Antibacterial activity against normal phenotype Staphylococcus aureus at pH 7.4 after 24 hrs by broth microdilution method
Staphylococcus aureus [8] = test: Antibacterial activity against Staphylococcus aureus SCV isolated from cystic fibrosis patient at pH 7.4 after 48 hrs by broth microdilution method in absence of thymidine; assay type: functional; how it was run: as §3
[9] = (§4) Cmax in human plasma; assay type: ADME, organism-based; details: plasma
Staphylococcus aureus [10] = test: Antibacterial activity against Staphylococcus aureus SCV isolated from cystic fibrosis patient in cation-adjusted MH 2 broth assessed as log reduction of extracellular CFU after 5 hrs; assay type: functional
How it was run: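 Broth exposure to total drug levels mimicking human serum Cmax, same concentrations as the intracellular assay, for 5 or 24 h. Medium is CA-MH broth, with 0.002% polysorbate-80 when oritavancin is tested. Samples are plated on brain heart infusion agar and incubated 48 h before SCV colonies are counted. Read-out is Δlog CFU/ml from the initial inoculum.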

Staphylococcus aureus [11] = test: Antibacterial activity against normal phenotype Staphylococcus aureus in cation-adjusted MH 2 broth at pH 5.5 after 24 hrs by broth microdilution method; assay type: functional; how it was run: as §2
Staphylococcus aureus [12] = test: Antibacterial activity against revertant Staphylococcus aureus infected in human THP-1 cells assessed as log reduction of extracellular CFU level after 24 hrs; assay type: functional, organism-based
Staphylococcus aureus [13] = test: Antibacterial activity against Staphylococcus aureus SCV isolated from cystic fibrosis patient infected in human THP-1 cells assessed as log reduction of intracellular CFU after 5 hrs; assay type: functional
How it was run: (§5)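 THP-1 macrophages are infected with the SCV strain, then extracellular bacteria are eliminated after phagocytosis. Drug is added at total concentrations mimicking human serum Cmax for 5, 24 or 72 h. Lysates are plated on brain heart infusion agar and counted after 48 h. Read-out is Δlog CFU/mg cell protein from the postphagocytosis inoculum; no drug-free control is run at 72 h.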

Staphylococcus aureus [14] = test: Antibacterial activity against Staphylococcus aureus SCV isolated from cystic fibrosis patient infected in human THP-1 cells assessed as log reduction of intracellular CFU after 72 hrs; assay type: functional; how it was run: as §5
Plasma [15] = test: as §1
Plasma [16] = test: as §4; assay type: ADME, organism-based; details: in vivo
Staphylococcus aureus [17] = test: Antibacterial activity against Staphylococcus aureus SCV isolated from cystic fibrosis patient infected in human THP-1 cells assessed as log reduction of intracellular CFU after 24 hrs; assay type: functional

Compound | fraction unbound [1] | MIC (Staphylococcus aureus [2]) [µg/mL] | MIC (Staphylococcus aureus [3]) [µg/mL] | Activity (Staphylococcus aureus [4]) | Activity (Staphylococcus aureus [5]) | MIC (Staphylococcus aureus [6]) [µg/mL] | MIC (Staphylococcus aureus [7]) [µg/mL] | MIC (Staphylococcus aureus [8]) [µg/mL] | Cmax [9] [ng/mL] | log10cfu (Staphylococcus aureus [10]) | MIC (Staphylococcus aureus [11]) [µg/mL] | Activity (Staphylococcus aureus [12]) | log10cfu (Staphylococcus aureus [13]) | log10cfu (Staphylococcus aureus [14]) | Fu (Plasma [15]) [%] | Cmax (Plasma [16]) [ng/mL] | log10cfu (Staphylococcus aureus [17])
CC(=O)O[C@H]1C[C@@]2(C)[C@@H](C[C@@H](O)[C@H]3[C@@]4(C)CC[C@@H](O)[C@@H](C)[C@@H]4CC[C@@]32C)/C1=C(\CCC=C(C)C)C(=O)O [FUSIDIC ACID] | 0.05 | 0.03 (≈ 0.0581 µM) | 0.06 (≈ 0.116 µM) | Active | Active | 0.03 | 0.125 (≈ 0.242 µM) | 0.03 (≈ 0.0581 µM) | 30000 | 1 | 0.125 (≈ 0.242 µM) | Active | – | – | – | – | –
CC(=O)NC[C@H]1CN(c2ccc(N3CCOCC3)c(F)c2)C(=O)O1 [LINEZOLID] | 0.31 | – | – | Active | – | – | – | – | 16000 | 1 | – | – | – | – | – | – | –
CCCCCCCCCCNCCN[C@@]1(C)C[C@H](O[C@H]2[C@H](Oc3c4cc5cc3Oc3ccc(cc3Cl)[C@@H](O)[C@@H](NC(=O)[C@@H](CC(C)C)NC)C(=O)N[C@@H](CC(N)=O)C(=O)N[C@H]5C(=O)N[C@H]3C(=O)N[C@H](C(=O)N[C@H](C(=O)O)c5cc(O)c(CNCP(=O)(O)O)c(O)c5-c5cc3ccc5O)[C@H](O)c3ccc(c(Cl)c3)O4)O[C@H](CO)[C@@H](O)[C@@H]2O)O[C@@H](C)[C@H]1O [TELAVANCIN] | 0.07 | 0.125 (≈ 0.0712 µM) | 0.125 (≈ 0.0712 µM) | Active | – | 0.125 | 0.125 (≈ 0.0712 µM) | 0.125 (≈ 0.0712 µM) | 90000 | – | 0.125 (≈ 0.0712 µM) | – | – | – | – | – | –
CCCCCCCCCC(=O)N[C@@H](Cc1c[nH]c2ccccc12)C(=O)N[C@H](CC(N)=O)C(=O)N[C@@H](CC(=O)O)C(=O)N[C@@H]1C(=O)NCC(=O)N[C@@H](CCCN)C(=O)N[C@@H](CC(=O)O)C(=O)N[C@H](C)C(=O)N[C@@H](CC(=O)O)C(=O)NCC(=O)N[C@H](CO)C(=O)N[C@@H]([C@H](C)CC(=O)O)C(=O)N[C@@H](CC(=O)c2ccccc2N)C(=O)O[C@@H]1C | 0.1 | 0.25 (≈ 0.154 µM) | 0.25 (≈ 0.154 µM) | Active | – | 0.25 | 0.125 (≈ 0.0771 µM) | 0.125 (≈ 0.0771 µM) | 57000 | – | 0.125 (≈ 0.0771 µM) | – | – | – | – | – | –
Cc1onc(-c2ccccc2)c1C(=O)N[C@@H]1C(=O)N2[C@@H]1SC(C)(C)[C@@H]2C(=O)O [OXACILLIN] | 0.07 | 0.015 (≈ 0.0374 µM) | 0.25 (≈ 0.623 µM) | Active | Active | 0.25 | 0.5 (≈ 1.25 µM) | 0.125 (≈ 0.311 µM) | 64000 | – | 0.03 (≈ 0.0747 µM) | Active | – | – | – | – | –
CO[C@H]1/C=C/O[C@@]2(C)Oc3c(C)c(O)c4c(O)c(c(/C=N/N5CCN(C)CC5)c(O)c4c3C2=O)NC(=O)/C(C)=C\C=C\[C@H](C)[C@H](O)[C@@H](C)[C@@H](O)[C@@H](C)[C@H](OC(C)=O)[C@@H]1C [RIFAMPIN] | 0.15 | 0.0005 (≈ 0.000608 µM) | 0.0005 (≈ 0.000608 µM) | Active | – | 0.002 | 0.002 (≈ 0.00243 µM) | 0.0005 (≈ 0.000608 µM) | 18000 | – | 0.0002 (≈ 0.000243 µM) | – | 1 | 2 | – | – | –
COc1c(N2C[C@@H]3CCCN[C@@H]3C2)c(F)cc2c(=O)c(C(=O)O)cn(C3CC3)c12 [MOXIFLOXACIN] | – | 2 (≈ 4.98 µM) | 0.125 (≈ 0.311 µM) | Active | – | 0.125 | 0.25 (≈ 0.623 µM) | 0.125 (≈ 0.311 µM) | 4000 | – | 2 (≈ 4.98 µM) | – | 1 | 1 | – | – | –
GENTAMICIN [listing 1 of 2 here] | – | 4 | – | Active | – | 0.125 | – | 0.125 | – | – | 8 | – | – | – | – | – | –
GENTAMICIN [listing 2 of 2 here] | – | – | – | – | – | – | – | – | – | – | – | – | – | – | 100 | 18000 | –
CN(C)c1cc(NC(=O)CNC(C)(C)C)c(O)c2c1C[C@H]1C[C@H]3[C@H](N(C)C)C(O)=C(C(N)=O)C(=O)[C@@]3(O)C(O)=C1C2=O [TIGECYCLINE] | 0.2 | 0.125 (≈ 0.213 µM) | 0.125 (≈ 0.213 µM) | Active | – | 0.125 | 0.125 (≈ 0.213 µM) | 0.125 (≈ 0.213 µM) | 1000 | 1 | 0.125 (≈ 0.213 µM) | – | – | – | – | – | –
CCC[C@@H]1C[C@@H](C(=O)N[C@@H]([C@H]2O[C@H](SC)[C@H](O)[C@@H](O)[C@H]2O)[C@H](C)Cl)N(C)C1 [CLINDAMYCIN] | 0.1 | 1 (≈ 2.35 µM) | 0.125 (≈ 0.294 µM) | Active | – | 0.125 | 0.125 (≈ 0.294 µM) | 0.125 (≈ 0.294 µM) | 4000 | 2 | 1 (≈ 2.35 µM) | – | – | – | – | – | –
CN[C@H](CC(C)C)C(=O)N[C@H]1C(=O)N[C@@H](CC(N)=O)C(=O)N[C@H]2C(=O)N[C@H]3C(=O)N[C@H](C(=O)N[C@H](C(=O)O)c4cc(O)cc(O)c4-c4cc3ccc4O)[C@H](O)c3ccc(c(Cl)c3)Oc3cc2cc(c3O[C@@H]2O[C@H](CO)[C@@H](O)[C@H](O)[C@H]2O[C@H]2C[C@](C)(N)[C@H](O)[C@H](C)O2)Oc2ccc(cc2Cl)[C@H]1O [VANCOMYCIN] | 0.5 | – | – | Active | Active | – | – | – | 50000 | – | – | Active | – | – | – | – | –
CN[C@H](CC(C)C)C(=O)N[C@H]1C(=O)N[C@@H](CC(N)=O)C(=O)N[C@H]2C(=O)N[C@H]3C(=O)N[C@H](C(=O)N[C@H](C(=O)O)c4cc(O)cc(O)c4-c4cc3ccc4O)[C@H](O[C@H]3C[C@](C)(N)[C@@H](O)[C@H](C)O3)c3ccc(c(Cl)c3)Oc3cc2cc(c3O[C@@H]2O[C@H](CO)[C@@H](O)[C@H](O)[C@H]2O[C@H]2C[C@](C)(NCc3ccc(-c4ccc(Cl)cc4)cc3)[C@@H](O)[C@H](C)O2)Oc2ccc(cc2Cl)[C@H]1O [ORITAVANCIN] | 0.12 | 0.125 (≈ 0.0697 µM) | 0.015 (≈ 0.00837 µM) | Active | – | 0.015 | 0.03 (≈ 0.0167 µM) | 0.015 (≈ 0.00837 µM) | 25000 | – | 0.03 (≈ 0.0167 µM) | – | 1 | 1 | – | – | 2.5
